The source made the active and inactive calls. The calls are words filed in the database; no cut-off is given here.
Experiments:
[1] = target: T1, Sodium- and chloride-dependent glycine transporter 1 (Rattus norvegicus) (UniProt P28572); test: Binding affinity to GlyT1 in rat brain midbrain at 0.03 to 0.04 nM preincubated for 20 mins in binding buffer before compound addition measured after 30 mins by autoradiography in presence of 1 mM GlyT1 substrate glycine relative to control; type: tissue-based; settings: tested as the 125I-labelled form
T1 sequence (whole entry): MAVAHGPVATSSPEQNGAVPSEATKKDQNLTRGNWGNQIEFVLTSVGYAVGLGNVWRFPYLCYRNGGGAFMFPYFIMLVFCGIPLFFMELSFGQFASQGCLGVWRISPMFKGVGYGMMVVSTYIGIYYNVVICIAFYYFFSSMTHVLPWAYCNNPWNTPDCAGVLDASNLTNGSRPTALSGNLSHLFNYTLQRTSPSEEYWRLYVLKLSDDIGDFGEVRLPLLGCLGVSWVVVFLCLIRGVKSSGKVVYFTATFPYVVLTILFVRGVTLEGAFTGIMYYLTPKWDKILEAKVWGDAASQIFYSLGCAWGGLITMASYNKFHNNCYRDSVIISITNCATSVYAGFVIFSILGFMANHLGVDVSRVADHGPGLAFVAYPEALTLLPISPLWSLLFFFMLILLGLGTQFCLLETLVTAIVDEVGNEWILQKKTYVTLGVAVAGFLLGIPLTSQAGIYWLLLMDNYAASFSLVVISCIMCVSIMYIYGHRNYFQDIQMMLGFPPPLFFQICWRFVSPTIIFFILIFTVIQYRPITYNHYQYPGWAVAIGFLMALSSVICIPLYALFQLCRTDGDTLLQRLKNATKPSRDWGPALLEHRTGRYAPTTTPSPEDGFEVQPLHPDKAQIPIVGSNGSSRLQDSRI

[2] = target: T1, Sodium- and chloride-dependent glycine transporter 1 (Rattus norvegicus); test: Binding affinity to GlyT1 in rat brain medullary region at 0.03 to 0.04 nM preincubated for 20 mins in binding buffer before compound addition measured after 30 mins by autoradiography in presence of GlyT1 inhibitor N-Me-SSR504734 relative to control; type: tissue-based; settings: tested as the 125I-labelled form
Outline: (§1)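 Rat brain sagittal sections (20 µm) preincubated 20 min at 25 °C in Tris-HCl buffer pH 7.5 (NaCl, KCl, MgCl2, CaCl2), then 30 min at 25 °C with [125I] tracer (100 kBq, 0.03–0.04 nM) plus competitor (10 µM; glycine 1 or 10 mM). Cold washes, imaging plate 3 days, ROI PSL minus background per mm². % control from ≥triplicate slices, three rats.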

[3] = target: T1, Sodium- and chloride-dependent glycine transporter 1 (Rattus norvegicus); test: Binding affinity to GlyT1 in rat brain striatum at 0.03 to 0.04 nM preincubated for 20 mins in binding buffer before compound addition measured after 30 mins by autoradiography in presence of 0.01 mM GlyT1 inhibitor ALX5407 relative to control; type: tissue-based; settings: tested as the 125I-labelled form
[4] = target: T1, Sodium- and chloride-dependent glycine transporter 1 (Rattus norvegicus); test: Binding affinity to GlyT1 in rat brain hippocampus at 0.03 to 0.04 nM preincubated for 20 mins in binding buffer before compound addition measured after 30 mins by autoradiography in presence of 0.01 mM GlyT1 inhibitor HPCP relative to control; type: tissue-based; settings: tested as the 125I-labelled form; outline: as §1
[5] = target: T1, Sodium- and chloride-dependent glycine transporter 1 (Rattus norvegicus); test: Binding affinity to GlyT1 in rat brain midbrain at 0.03 to 0.04 nM preincubated for 20 mins in binding buffer before compound addition measured after 30 mins by autoradiography in presence of 10 mM GlyT1 substrate glycine relative to control; type: tissue-based; settings: tested as the 125I-labelled form
Mus musculus [6] = test: In vivo binding affinity to GlyT1 in ddY mouse brain cortex at 33.3 kBq, iv after 60 mins in presence of SSR504734 2 mg/kg, iv administered 15 mins prior to compound administration relative to control; type: functional, organism-based; set-up: dose 2 mg/kg; settings: tested as the 125I-labelled form
Outline: (§2)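 Blocking study in male ddY mice (6 weeks, 30–35 g). The blocker (2 mg/kg in 30% DMSO/saline) was injected i.v. 15 min before about 33.3 kBq [125I]tracer i.v.; mice were killed at 30 or 60 min. Brains were divided into cortex, corpus callosum, hippocampus, thalamus, midbrain, medulla and cerebellum, weighed and gamma-counted as % dose/g. Values are mean ± SD, n = 5–6, compared to control by Kruskal–Wallis with Dunn's post-test.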

[7] = target: T1, Sodium- and chloride-dependent glycine transporter 1 (Rattus norvegicus); test: Binding affinity to GlyT1 in rat brain hippocampus at 0.03 to 0.04 nM preincubated for 20 mins in binding buffer before compound addition measured after 30 mins by autoradiography in presence of 0.01 mM NMDA receptor glycine site antagonist L-701,324 relative to control; type: tissue-based; settings: tested as the 125I-labelled form; outline: as §1
[8] = target: T1, Sodium- and chloride-dependent glycine transporter 1 (Rattus norvegicus); test: Binding affinity to GlyT1 in rat brain medullary region at 0.03 to 0.04 nM preincubated for 20 mins in binding buffer before compound addition measured after 30 mins by autoradiography in presence of 0.01 mM GlyT1 inhibitor SSR504734 relative to control; type: tissue-based; settings: tested as the 125I-labelled form; outline: as §1
Mus musculus [9] = test: In vivo binding affinity to GlyT1 in ddY mouse brain midbrain at 33.3 kBq, iv after 60 mins in presence of SSR504734 2 mg/kg, iv administered 15 mins prior to compound administration relative to control; type: functional, organism-based; set-up: dose 2 mg/kg; settings: tested as the 125I-labelled form
Mus musculus [10] = test: In vivo binding affinity to GlyT1 in ddY mouse brain hippocampus at 33.3 kBq, iv after 30 mins in presence of nonradioactive compound 2 mg/kg, iv administered 15 mins prior to compound administration relative to control; type: functional, organism-based; set-up: dose 2 mg/kg; settings: tested as the 125I-labelled form; outline: as §2
[11] = target: T1, Sodium- and chloride-dependent glycine transporter 1 (Rattus norvegicus); test: Binding affinity to GlyT1 in rat brain cerebral cortex at 0.03 to 0.04 nM preincubated for 20 mins in binding buffer before compound addition measured after 30 mins by autoradiography in presence of 0.01 mM GlyT2 inhibitor ORG25543 relative to control; type: tissue-based; settings: tested as the 125I-labelled form; outline: as §1
[12] = target: T1, Sodium- and chloride-dependent glycine transporter 1 (Rattus norvegicus); test: Binding affinity to GlyT1 in rat brain striatum at 0.03 to 0.04 nM preincubated for 20 mins in binding buffer before compound addition measured after 30 mins by autoradiography in presence of 0.01 mM GlyT2 inhibitor ORG25543 relative to control; type: tissue-based; settings: tested as the 125I-labelled form
[13] = target: T1, Sodium- and chloride-dependent glycine transporter 1 (Rattus norvegicus); test: Binding affinity to GlyT1 in rat brain medullary region at 0.03 to 0.04 nM preincubated for 20 mins in binding buffer before compound addition measured after 30 mins by autoradiography in presence of 1 mM GlyT1 substrate glycine relative to control; type: tissue-based; settings: tested as the 125I-labelled form; outline: as §1
Mus musculus [14] = test: In vivo binding affinity to GlyT1 in ddY mouse brain medullary region at 33.3 kBq, iv after 60 mins in presence of nonradioactive compound 2 mg/kg, iv administered 15 mins prior to compound administration relative to control; type: functional, Medulla of organ
Liver = test: Drug uptake in ddY mouse liver at 11.1 kBq, iv after 5 min by gamma counting; type: ADME, organism-based; settings: in vivo
Outline: (§3)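 Male ddY mice (6 weeks, 30–35 g) were given about 11.1 kBq of [125I]tracer in 0.1 mL i.v. via the tail vein. At each time point the animals were killed and organs dissected, weighed and gamma-counted. Uptake is expressed as % injected dose per gram of tissue, mean ± SD, n = 5–6.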

Kidney = test: Drug uptake in ddY mouse kidney at 11.1 kBq, iv after 60 min by gamma counting; type: ADME, organism-based; settings: in vivo, 1 h; outline: as §3
Pancreas = test: Drug uptake in ddY mouse pancreas at 11.1 kBq, iv after 15 min by gamma counting; type: ADME, organism-based; settings: in vivo; outline: as §3
[15] = Lipophilicity, log D of the compound at pH 7.4; type: physicochemical; settings: buffer

**Q.** With `CN1CCCC[C@H]1[C@@H](NC(=O)c1cccc(C(F)(F)F)c1I)c1ccccc1` as the compound, how does the Activity [1] read?
**A.** Its Activity is 106%.

**Q.** What about the Activity [2] of the same compound?
**A.** Its Activity is 20.6%.

**Q.** What about the Activity [3] of the same compound?
**A.** Its Activity is 46.7%.

**Q.** And the Activity [4]?
**A.** Its Activity is 55.9%.

**Q.** What about the Activity [5] of the same compound?
**A.** The Activity was 52.1%.

**Q.** And the Activity (Mus musculus [6])?
**A.** Its Activity is “inactive”.

**Q.** What about the Activity [7] of the same compound?
**A.** Its Activity is 90.9%.

**Q.** What about the Activity [8] of the same compound?
**A.** The Activity was 31.7%.

**Q.** And the Activity (Mus musculus [9])?
**A.** The Activity was “inactive”.

**Q.** What about the Activity (Mus musculus [10]) of the same compound?
**A.** Its Activity is “Active”.

**Q.** What about the Activity [11] of the same compound?
**A.** Its Activity is 95.1%.

**Q.** And the Activity [12]?
**A.** The Activity was 104%.

**Q.** What about the Activity [13] of the same compound?
**A.** Its Activity is 104%.

**Q.** Which results are given for `CN1CCCC[C@H]1[C@@H](NC(=O)c1cccc(C(F)(F)F)c1[125I])c1ccccc1`?
**A.** Activity (Mus musculus [14]): 52%; Drug uptake (Liver): 9.25 % ID/g; Drug uptake (Kidney): 8.27 % ID/g; Drug uptake (Pancreas): 7.93 % ID/g; logD [15]: 2.86

— ChEMBL document CHEMBL1938298, “Synthesis and characterization of [¹²⁵I]2-iodo N-[(S)-{(S)-1-methylpiperidin-2-yl}(phenyl)methyl]3-trifluoromethyl-benzamide as novel imaging probe for glycine transporter 1” (Bioorg Med Chem, 2011)
